# High-throughput results from PubChem.
# M1 antag: antagonists of rat M1 muscarinic receptor; P08482; B-score at 10 µM; AID 628; actives 3.4% (n = 64,000); CHO-M1 cells, Fluo-4 calcium, ACh EC80 antagonist mode; active compounds read low;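 active = calcium fluorescence response, raw or row-and-column corrected B-score, differing from the plate sample mean either way at a set confidence level, mostly lower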
# RORA act: activates the human nuclear receptor RORA | CHO-K1 Gal4-RORA LBD luciferase reporter, luminescence; percent increase over mock-subtracted basal signal | actives 1.5% (n = 65,000) | activation, % at 10 µM;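 active = activation above the mean of all tested compounds plus 3 SD, cut at about 49% in these data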
# MT1-MMP txn act: activates MT1-MMP transcription. HT1080 MT1-MMP promoter luciferase reporter, luminescence, overnight; active compounds read high. activation factor at 10 µM. actives 0.16% (n = 86,000);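 active = activation factor of at least 2 for MT1-MMP transcription at 10 µM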
# M1 agonist: agonists of M1 muscarinic receptor; AID 626; actives 3% (n = 64,000); CHO-M1 cells, Fluo-4 calcium fluorescence, agonist mode; active compounds read high; B-score at 10 µM;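 active = fluorescence rise, raw or as B-score row- and column-corrected plate score, outside the 99.7% band of its plate's samples, either direction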
# SF1 activator: activators of human nuclear receptor SF-1; Q13285; CHO-K1 Gal4-SF-1 LBD luciferase reporter; % increase over DMSO SF-1-specific signal; activation, % at 10 µM; actives 1.9% (n = 65,000);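 active = activation above the mean activation of all tested compounds plus 3 SD, cut at about 50% in these data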
#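 Assay system: CHO-K1 cells co-transfected with Gal4 DBD–human SF-1 LBD, 5xGal4 luciferase reporter; doses: 10 µM only; incubation: 20 h compound exposure at 37 °C after 1 h cell settling; signal: luciferase light emission; evaluation: percent activation versus DMSO; repeats: one test per compound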
# M1 agonist conf: confirmation of rat M1 muscarinic receptor agonists; fluorescence change (max-min) at 10 µM; actives 19% (n = 1,700); CHO-M1 cells, Fluo-4 calcium fluorescence, agonist mode; actives lie on both sides; shares compounds with M1 agonist;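 active = fluorescence change differs from the solvent-only DMSO control mean at a set confidence level in both duplicate runs; inconclusive = differs from solvent-only control mean in just one of two runs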;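 note: an EC20 dose of acetylcholine follows compound addition during the same imaging run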
# M4 ag counter: rat M4 muscarinic agonism, M1 counter-screen | shares compounds with M1 agonist | CHO M4/Gqi5 cells, Fluo-4 calcium fluorescence, agonist mode; actives lie on both sides | fluorescence change (max-min) at 10 µM | actives 9% (n = 1,700);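 active = fluorescence change differing from the plate's solvent-only control wells at 99.7% confidence in both duplicates, whether higher or lower; inconclusive = differs from solvent controls in only one of two duplicates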
# Target sequence (P08485 whole entry, looked up): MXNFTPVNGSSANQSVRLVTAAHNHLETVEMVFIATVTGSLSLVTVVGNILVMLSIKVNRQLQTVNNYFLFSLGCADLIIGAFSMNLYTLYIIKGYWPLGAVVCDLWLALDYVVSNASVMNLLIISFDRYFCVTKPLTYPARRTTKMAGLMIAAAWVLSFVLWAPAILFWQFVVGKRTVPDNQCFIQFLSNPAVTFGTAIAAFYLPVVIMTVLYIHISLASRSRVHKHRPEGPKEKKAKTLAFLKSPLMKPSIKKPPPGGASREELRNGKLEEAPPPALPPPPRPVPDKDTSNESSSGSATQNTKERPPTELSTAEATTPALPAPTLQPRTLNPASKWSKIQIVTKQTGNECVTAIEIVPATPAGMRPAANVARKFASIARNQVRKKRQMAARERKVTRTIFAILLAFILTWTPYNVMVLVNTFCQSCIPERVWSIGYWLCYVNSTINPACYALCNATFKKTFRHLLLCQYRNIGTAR
# A number is an active result; 0 = inactive; ? = inconclusive; - = no result given. An excerpt weighted towards active compounds, which were near 6.3% of everything screened.
SMILES,M1 antag,RORA act,MT1-MMP txn act,M1 agonist,SF1 activator,M1 agonist conf,M4 ag counter
O=C(CSc1ncn[nH]1)Nc1ccccc1C(=O)O,0,0,0,0,0,-,-
CCCn1nc(-c2ccccc2)c2nc3ccccc3nc21,0,0,0,475,0,492,1201
CCc1ccc(O)c(N=Cc2ccccc2O)c1,0,0,0,0,0,-,-
COc1cc(C2CC(=O)Nc3ccccc3S2)cc(OC)c1OC (configuration not stated),0,0,0,5.95,0,0,?
CC(=O)NC(Cc1ccccc1C)C(=O)NC1CCN(c2c3c(nc4ncnn24)CCC3)CC1 (configuration not stated),0,0,0,0,0,-,-
O=C(CSc1nnc(-c2cccs2)o1)N1CCOCC1,0,0,0,0,0,-,-
N#Cc1cc(-c2ccccc2)nn1-c1ccccc1,0,0,0,0,0,-,-
COc1ccccc1NS(=O)(=O)c1cc(C(=O)NCCN2CCOCC2)ccc1Cl,0,0,0,0,0,-,-
COc1ccc(-c2cn3cc(C)ccc3n2)cc1OC,0,0,0,2.24,0,?,?
Cc1ccc(N2CC(C(=O)Nc3ccccn3)CC2=O)cc1 (configuration not stated),0,0,0,4.57,0,?,0
CCOC(=O)C1CCCN(C(=O)c2cc3nc(-c4cccc(OC)c4)cc(C(F)(F)F)n3n2)C1 (configuration not stated),0,0,0,3.7,0,0,0
C=CCn1c(=O)n(CCOC)c(=O)c2sc3ccccc3c21,0,0,0,0,0,-,-
O=C(Nc1ccccc1N1CCN(C(=O)c2ccc(Cl)cc2)CC1)c1ccc2c(c1)OCO2,0,0,0,-2.21,0,0,0
CCn1c(=O)cc(OCC(=O)NCCCN2CC(C)CC(C)C2)c2ccccc21 (configuration not stated),0,0,0,2.17,0,?,?
CN(Cc1cccs1)c1ncnc2sccc12,0,0,0,2.6,0,0,-87
O=C(c1ccco1)N1CCN(C(=O)c2cc(-c3ccccn3)nc3ccccc23)CC1,0,0,0,3.28,0,?,0
CC(=O)c1cc(OC(=O)c2ccncc2)ccc1OC(=O)c1ccncc1,0,0,0,4.38,0,0,0
O=C(Nc1ccccc1C(=O)NC(Cc1c[nH]c2ccccc12)C(=O)O)c1ccco1 (configuration not stated),0,0,0,-2.59,0,-28.1,0
O=C(OCC(=O)c1c[nH]c2ccccc12)c1ccco1,0,0,0,0,0,-,-
O=C(NCc1ccccn1)C(C(=O)c1ccc(F)cc1)n1ccccc1=O (configuration not stated),0,0,0,0,0,-,-
CCOc1ccc(S(=O)(=O)N2CCN(c3ccccc3OC)CC2)c2cccnc12,0,0,0,5.2,0,0,0
c1ccc2c(c1)CCN(c1ncnc3c1[nH]c1ccccc13)C2,-3.41,0,0,5.57,0,0,0
COC(=O)C1=C(N)Oc2cc(N(C)C)ccc2C1c1ccccc1OC (configuration not stated),0,49.2,0,10,0,0,0
Cc1occc1C(=O)NN=C1C2CC3CC(C2)CC1C3,-,-,0,-,-,-,-
COc1ccc(C2C=C(c3ccccc3)Nc3nc(CCCO)nn32)cc1 (configuration not stated),0,0,0,9.26,0,71.9,0
SMILES,M1 antag,RORA act,MT1-MMP txn act,M1 agonist,SF1 activator,M1 agonist conf,M4 ag counter
CN1CCc2c(sc3c2C(=O)NC(c2cccc(OC(=O)c4cccs4)c2)N3)C1 (configuration not stated),0,62.3,-,5.72,57.9,0,0
COc1ccc(C(=O)Cn2c(Br)nc3c2c(=O)n(C)c(=O)n3C)cc1OC,0,0,0,0,0,-,-
COc1cccc(N2C(=O)CC(N3CCC(C(N)=O)(N4CCCCC4)CC3)C2=O)c1 (configuration not stated),0,0,0,0,0,-,-
c1ccc(C(c2nnnn2C2CCCC2)N2CCN(c3ccccc3)CC2)cc1 (configuration not stated),-,-,0,-,-,-,-
O=C(c1cc(-c2ccccc2)nc2ccccc12)N1CCN(c2ccccn2)CC1,0,0,0,4.07,0,0,0
COc1ccc(CCn2c(-c3ccco3)nc3ccccc3c2=O)cc1OC,-2.1,0,0,10.7,0,?,-73.5
CN(C)c1ccc(/C=C/c2ccncc2)cc1,0,73.4,0,9.96,0,111,150
CCOC(=O)C1=C(C)NC(=O)NC1c1c(O)ccc2ccccc12 (configuration not stated),0,0,0,0,0,-,-
O=C(CSc1nnc(CN2CCOCC2)n1-c1ccccc1)Nc1ccc(Cl)cc1,0,0,0,0,0,-,-
CC(C)CC1(C(=O)NCC2CC2)C=CCN1C(=O)c1ccccc1 (configuration not stated),-,-,0,-,-,-,-
CCOC(=O)c1cc2c(=O)n3ccccc3nc2n(CC(C)C)c1=NC(=O)c1ccco1,0,0,-,0,0,-,-
Cc1ccc(CS(=O)(=O)CCC(=O)NCc2cccs2)cc1,0,0,0,4.05,0,0,0
COCCn1c(N)c(C(=O)NCC2CCCO2)c2nc3ccccc3nc21 (configuration not stated),0,0,0,7.79,0,-25.8,?
CC(Oc1ccc(F)cc1)C(=O)Nc1ccc2ccccc2c1 (configuration not stated),-,-,0,-,-,-,-
N#Cc1cccc(NC(=O)Nc2cccs2)c1,0,0,0,11.2,0,0,0
CCC(Sc1nc(N)cc(=O)[nH]1)C(=O)NC(C(=O)OC)c1ccccc1 (configuration not stated),0,0,0,3.23,0,0,0
O=C(CCn1ccc2ccccc21)Nc1ccc(N2CCOCC2)cc1,0,0,0,0,0,-,-
CCc1nc2oc3ccccc3c(=O)c2c(=O)n1CCOC,0,0,0,0,0,-,-
O=C(c1ccco1)N1CCN(c2nc3ccccc3n3nnnc23)CC1,0,0,0,7.4,0,0,0
COc1cccc(Cn2nnc(C(=O)NCc3ccccc3Cl)c2N)c1,0,0,0,0,0,-,-
CCOC(=O)c1ccc(N2C(=O)c3n[nH]c(C)c3C2c2ccco2)cc1 (configuration not stated),0,0,0,0,0,-,-
Cn1cc(C(=O)c2ccccc2)cc1-c1nc2ccccc2n1C,0,0,0,6.55,0,0,0
COC(=O)CNc1c(-c2ccccc2)nc2ccc(Br)cn12,-,-,0,-,-,-,-
